Active and inactive are the calls of the source. The rule behind the calls is not given here.
Legend:
[1] = biological target: Bromodomain testis-specific protein (Homo sapiens) (UniProt Q58F21); experiment: Binding affinity to human partial length BRDT bromodomain 2 (K250 to E382 residues) expressed in Escherichia coli BL21 cells assessed as residual binding level at 1 uM measured after 1 hr by quantitative PCR based BROMOscan assay relative to control
Procedure, shortened: (§1)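 A BROMOScan competition-binding panel of 32 bromodomains was run at a single 1 μM compound concentration. Results are primary-screen 'Percent Control', where lower values indicate stronger binding.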

[2] = biological target: Histone acetyltransferase KAT2B (Homo sapiens) (UniProt Q92831); experiment: Binding affinity to human partial length PCAF (G715 to D831 residues) expressed in mammalian expression system assessed as residual binding level at 1 uM measured after 1 hr by quantitative PCR based BROMOscan assay relative to control
Chain of Histone acetyltransferase KAT2B (Homo sapiens) (Q92831 whole entry, looked up, the tested form may be a part): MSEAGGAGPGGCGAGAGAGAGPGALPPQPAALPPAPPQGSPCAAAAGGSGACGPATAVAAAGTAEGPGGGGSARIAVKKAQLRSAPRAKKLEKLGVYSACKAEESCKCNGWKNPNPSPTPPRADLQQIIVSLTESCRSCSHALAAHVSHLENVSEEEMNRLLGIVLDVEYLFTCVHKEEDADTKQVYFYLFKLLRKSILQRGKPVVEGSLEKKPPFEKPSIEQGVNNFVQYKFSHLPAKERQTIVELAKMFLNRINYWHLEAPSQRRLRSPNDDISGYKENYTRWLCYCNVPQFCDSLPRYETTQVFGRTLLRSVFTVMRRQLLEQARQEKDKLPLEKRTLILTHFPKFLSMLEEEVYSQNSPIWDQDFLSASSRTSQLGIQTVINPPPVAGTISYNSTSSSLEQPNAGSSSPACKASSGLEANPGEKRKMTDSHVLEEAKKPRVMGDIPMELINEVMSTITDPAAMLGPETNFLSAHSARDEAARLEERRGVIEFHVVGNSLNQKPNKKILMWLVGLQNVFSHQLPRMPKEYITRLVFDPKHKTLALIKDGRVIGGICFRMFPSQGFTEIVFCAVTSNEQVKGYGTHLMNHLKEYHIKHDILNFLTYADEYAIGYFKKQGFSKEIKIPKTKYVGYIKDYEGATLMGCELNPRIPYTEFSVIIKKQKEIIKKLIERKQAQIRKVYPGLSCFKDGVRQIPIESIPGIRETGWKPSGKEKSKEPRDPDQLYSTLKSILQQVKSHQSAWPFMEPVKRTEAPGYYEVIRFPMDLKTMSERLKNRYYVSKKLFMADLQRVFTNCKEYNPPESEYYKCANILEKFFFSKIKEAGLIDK
Procedure, shortened: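 Bromodomain panel screen (32 bromodomains) run at 1 μM single concentration; primary binding reported as 'Percent Control', lower values meaning stronger interaction.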

[3] = Half life in dog liver microsomes; assay type: ADME, Canis lupus familiaris, Microsome
[4] = Ratio of drug level in brain to plasma in rat; assay type: ADME
Procedure, shortened: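 Rats dosed orally at 50 mg/kg in 1% DMSO/0.5% HPMC; drug measured in plasma and brain.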

[5] = biological target: Bromodomain testis-specific protein (Homo sapiens) (UniProt Q58F21); experiment: Binding affinity to human partial length BRDT bromodomain 1 (N21 to E137 residues) expressed in Escherichia coli BL21 cells assessed as residual binding level at 1 uM measured after 1 hr by quantitative PCR based BROMOscan assay relative to control; procedure, shortened: as §1
[6] = AUC (0 to t) in rat brain at 50 mg/kg, po; assay type: ADME, organism-based
Procedure, shortened: (§2)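 Compound was given orally or intravenously in 1% DMSO/0.5% HPMC vehicle. Concentrations in plasma, or in brain where stated, gave Tmax, Cmax, T1/2, AUC0-t and AUC0-inf.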

[7] = biological target: Tyrosine-protein kinase ABL1 (Homo sapiens) (UniProt P00519); experiment: Inhibition of Abl (unknown origin) at 10 uM using poly (Glu, Tyr) 4:1 as substrate after 60 mins by ELISA
Chain of Tyrosine-protein kinase ABL1 (Homo sapiens) (P00519 whole entry): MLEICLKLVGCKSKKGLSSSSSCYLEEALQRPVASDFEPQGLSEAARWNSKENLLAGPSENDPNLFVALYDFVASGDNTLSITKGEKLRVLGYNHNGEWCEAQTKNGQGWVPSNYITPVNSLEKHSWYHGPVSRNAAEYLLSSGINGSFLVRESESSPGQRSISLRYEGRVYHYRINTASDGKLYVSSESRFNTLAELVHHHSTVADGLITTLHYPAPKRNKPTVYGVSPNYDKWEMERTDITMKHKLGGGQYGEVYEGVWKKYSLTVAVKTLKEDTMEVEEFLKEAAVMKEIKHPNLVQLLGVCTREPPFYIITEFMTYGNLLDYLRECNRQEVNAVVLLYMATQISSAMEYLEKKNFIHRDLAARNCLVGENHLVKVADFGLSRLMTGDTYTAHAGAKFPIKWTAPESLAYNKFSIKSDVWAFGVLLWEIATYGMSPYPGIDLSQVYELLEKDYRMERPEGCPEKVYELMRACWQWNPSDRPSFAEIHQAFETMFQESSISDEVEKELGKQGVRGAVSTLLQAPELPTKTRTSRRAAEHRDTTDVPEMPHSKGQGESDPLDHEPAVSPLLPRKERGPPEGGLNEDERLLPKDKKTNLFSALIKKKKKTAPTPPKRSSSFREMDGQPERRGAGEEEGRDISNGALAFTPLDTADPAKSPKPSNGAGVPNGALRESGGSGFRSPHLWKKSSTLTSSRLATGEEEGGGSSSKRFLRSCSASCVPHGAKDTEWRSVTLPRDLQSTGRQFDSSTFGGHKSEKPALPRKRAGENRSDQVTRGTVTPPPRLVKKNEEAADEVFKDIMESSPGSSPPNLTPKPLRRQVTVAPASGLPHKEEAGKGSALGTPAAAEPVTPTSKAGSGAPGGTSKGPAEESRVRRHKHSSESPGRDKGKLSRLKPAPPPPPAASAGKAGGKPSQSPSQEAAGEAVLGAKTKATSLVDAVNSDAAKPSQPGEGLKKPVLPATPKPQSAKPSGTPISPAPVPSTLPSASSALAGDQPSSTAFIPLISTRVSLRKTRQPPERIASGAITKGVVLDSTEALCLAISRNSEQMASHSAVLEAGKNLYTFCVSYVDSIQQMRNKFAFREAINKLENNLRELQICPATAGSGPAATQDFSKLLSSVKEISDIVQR

[8] = Half life in rat plasma at 10 mg/kg, po; assay type: ADME, organism-based
MV4-11 [9] = experiment: Antitumor activity against human MV4-11 cells xenografted in Balb/c nude mouse assessed as tumor growth inhibition at 25 mg/kg, po administered once daily and measured twice a week by caliper method relative to control; assay type: functional; settings: MV4-11, po, read-out: TGI
[10] = AUC (0 to t) in rat plasma at 50 mg/kg, po; assay type: ADME, organism-based; procedure, shortened: as §2
MV4-11 [11] = experiment: Induction of apoptosis in human MV4-11 cells assessed as reduction in PUMA level after 24 hrs by Western blot analysis; assay type: functional, cell-based
Procedure, shortened: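 MV4-11 cells exposed to compound at the indicated doses for 24 h; lysates probed by Western blotting for the target protein, with GAPDH as loading control.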

[12] = AUC (0 to t) in rat plasma at 10 mg/kg, po; assay type: ADME, organism-based; procedure, shortened: as §2
[13] = Half life in rat brain at 50 mg/kg, po; assay type: ADME, organism-based
[14] = Clearance in rat liver microsomes; assay type: ADME, Microsome; settings: read-out: CLH
RKO = experiment: Antiproliferative activity against human RKO cells after 72 hrs by CCK8 or SRB assay; assay type: functional, cell-based
[15] = AUC (0 to infinity) in rat plasma at 10 mg/kg, po; assay type: ADME, organism-based; design: dose 10 mg/kg, route oral, time infinity; procedure, shortened: as §2
Cytochrome P450 2D6 = Cytochrome P450 2D6 (Homo sapiens, UniProt P10635); experiment: Time-dependent inhibition of CYP2D6 in human liver microsomes at 10 uM using dextromethorphan as substrate preincubated up to 30 mins followed by NADPH generating system addition and measured after 10 mins; assay type: ADME
Chain of Cytochrome P450 2D6 (P10635 whole entry): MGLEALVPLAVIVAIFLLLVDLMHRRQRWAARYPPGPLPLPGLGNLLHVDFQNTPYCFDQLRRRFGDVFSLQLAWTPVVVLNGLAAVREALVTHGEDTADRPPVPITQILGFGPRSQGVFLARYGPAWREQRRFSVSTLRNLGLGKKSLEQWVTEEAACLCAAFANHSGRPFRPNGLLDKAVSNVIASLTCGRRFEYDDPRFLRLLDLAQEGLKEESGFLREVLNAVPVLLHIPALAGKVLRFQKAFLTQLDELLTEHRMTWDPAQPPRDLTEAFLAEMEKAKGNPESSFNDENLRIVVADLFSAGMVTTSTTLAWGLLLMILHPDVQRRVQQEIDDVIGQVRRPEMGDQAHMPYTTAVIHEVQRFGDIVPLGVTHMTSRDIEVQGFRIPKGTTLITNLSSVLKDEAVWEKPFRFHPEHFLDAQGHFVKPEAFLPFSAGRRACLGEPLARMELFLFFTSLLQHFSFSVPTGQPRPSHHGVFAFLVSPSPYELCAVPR
Procedure, shortened: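 Human liver microsomes 0.2 mg/mL, 100 mM phosphate pH 7.4, 10 μM test compound, preincubated 0, 5, 10 and 30 min at 37 °C; then NADPH plus probe cocktail (5 μM midazolam, 50 μM testosterone, 5 μM dextromethorphan, 10 μM diclofenac, 50 μM phenacetin, 50 μM S-(+)-mephenytoin) added; 10 min reaction; kobs in units of 10^-4/min.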

MV4-11 [16] = experiment: Induction of apoptosis in human MV4-11 cells assessed as reduction in c-IAP2 level after 24 hrs by Western blot analysis; assay type: functional, cell-based
[17] = Half life in ICR mouse plasma at 50 mg/kg, po administered via gavage measured after 0.25 to 24 hrs by UPLC/MS analysis; assay type: ADME, organism-based
Procedure, shortened: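 Male ICR mice dosed orally in 1% DMSO/0.5% HPMC vehicle; plasma or brain drug levels used to derive Tmax, Cmax, AUC0-t, AUC0-inf and T1/2.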

**Q.** Which Activity [1] does the source give for `Cc1ccc(-n2nc(C(=O)N3C[C@@H](C)N[C@@H](C)C3)nc2-c2ccc3c(c2)N(C2CCCC2)[C@H](C)C(=O)N3C)cc1` here?
**A.** The Activity was less than 5%.

**Q.** And the Activity [2]?
**A.** Its Activity is 70 to 100%.

**Q.** And the half-life [3]?
**A.** The half-life was 0.3 h.

**Q.** And the BPR [4]?
**A.** The BPR was 8.7%.

**Q.** And the Activity [5]?
**A.** The Activity was less than 5%.

**Q.** What about the AUC(0-t) [6] of the same compound?
**A.** The AUC(0-t) was 331 ng·h/mL.

**Q.** What about the inhibition [7] of the same compound?
**A.** Its inhibition is “Active”.

**Q.** What about the half-life [8] of the same compound?
**A.** The half-life was 5 h.

**Q.** What about the inhibition in vivo at 25 mg/kg (MV4-11 [9]) of the same compound?
**A.** The inhibition in vivo at 25 mg/kg was 89.7%.

**Q.** What about the AUC(0-t) [10] of the same compound?
**A.** The AUC(0-t) was 3820 ng·h/mL.

**Q.** And the Activity (MV4-11 [11])?
**A.** Its Activity is “Dose-dependent effect”.

**Q.** What about the AUC(0-t) [12] of the same compound?
**A.** Its AUC(0-t) is 1220 ng·h/mL.

**Q.** What about the half-life [13] of the same compound?
**A.** The half-life was 9.3 h.

**Q.** And the microsomal CLint [14]?
**A.** The microsomal CLint was 28 µL/min/mg.

**Q.** What about the Activity (RKO) of the same compound?
**A.** The Activity was “Active”.

**Q.** What about the AUC(0-inf) [15] of the same compound?
**A.** Its AUC(0-inf) is 1270 ng·h/mL.

**Q.** What about the TDI (Cytochrome P450 2D6) of the same compound?
**A.** The TDI was “Not Active”.

**Q.** And the Activity (MV4-11 [16])?
**A.** Its Activity is “Dose-dependent effect”.

**Q.** And the half-life [17]?
**A.** The half-life was 2.8 h.

Reference: ChEMBL document CHEMBL4414574, “Structure-Based Discovery and Development of a Series of Potent and Selective Bromodomain and Extra-Terminal Protein Inhibitors” (J Med Chem, 2019)
